Results: ChEMBL document CHEMBL1938272 (Bioorg Med Chem, 2012)

Target: NAD(P)H dehydrogenase [quinone] 1 (Mus musculus) (UniProt Q64669)
Experiment: Induction of QR1-mediated cytoprotective activity in mouse TAOc1 mutant Hepa cells at 50 uM assessed as cell survival
Type: cell-based
Conditions: not given

Chain of NAD(P)H dehydrogenase [quinone] 1 (Mus musculus) (Q64669 whole entry): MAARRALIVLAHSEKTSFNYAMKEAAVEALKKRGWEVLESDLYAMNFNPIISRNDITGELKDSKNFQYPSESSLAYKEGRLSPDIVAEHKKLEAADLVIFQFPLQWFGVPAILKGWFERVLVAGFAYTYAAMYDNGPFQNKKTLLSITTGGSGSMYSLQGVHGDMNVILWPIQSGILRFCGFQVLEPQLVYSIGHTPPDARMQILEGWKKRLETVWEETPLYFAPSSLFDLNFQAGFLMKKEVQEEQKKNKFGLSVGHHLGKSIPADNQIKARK

Row | Compound | Survival
1 | FC(F)(F)c1ccc(-c2nsc(-c3ccc(C(F)(F)F)cc3)n2)cc1 | 91%
2 | Clc1ccc(Cl)c(-c2nsc(-c3cc(Cl)ccc3Cl)n2)c1 | 82.8%
3 | Cc1cc(Br)ccc1-c1nsc(-c2ccc(Br)cc2C)n1 | 68.6%
4 | Fc1ccc(-c2nsc(-c3ccc(F)cc3)n2)cc1 | 83%
5 | CC(C)(C)c1ccc(-c2nsc(-c3ccc(C(C)(C)C)cc3)n2)cc1 | 74.1%

Test system: RAW264.7
Experiment: Antiinflammatory activity in mouse RAW264.7 cells assessed as inhibition of LPS-induced NO production at 40 uM preincubated for 30 mins before LPS challenge by Griess method
Conditions: not given

Row | Compound | inhibition at 40 µM
6 | Oc1ccc(CCc2cc(O)cc(O)c2)cc1 [DIHYDRORESVERATROL] | 36.2%
7 | COc1ccc(-c2nsc(-c3ccc(OC)cc3)n2)cc1 | 1.7%
8 | Cc1ccc(-c2nsc(-c3ccc(C)cc3)n2)cc1 | 9.6%
9 | O=[N+]([O-])c1ccc(-c2nsc(-c3ccc([N+](=O)[O-])cc3)n2)cc1 | 1.6%
10 | Ic1ccc(-c2nsc(-c3ccc(I)cc3)n2)cc1 | 20.3%
11 | N#Cc1cccc(-c2nsc(-c3cccc(C#N)c3)n2)c1 | 26.4%
12 | Cc1ccc(-c2nsc(-c3ccc(C)cc3Br)n2)c(Br)c1 | 25%
13 | Clc1ccc(-c2nsc(-c3ccc(Cl)c(Cl)c3)n2)cc1Cl | 21.5%
14 | FC(F)(F)c1ccc(-c2nsc(-c3ccc(C(F)(F)F)cc3)n2)cc1 | 8.5%
15 | Clc1ccc(Cl)c(-c2nsc(-c3cc(Cl)ccc3Cl)n2)c1 | 17.9%
16 | Cc1cc(Br)ccc1-c1nsc(-c2ccc(Br)cc2C)n1 | 23.3%
17 | N#Cc1ccc(-c2nsc(-c3ccc(C#N)cc3)n2)cc1 | -0.4%
18 | Fc1ccc(-c2nsc(-c3ccc(F)cc3)n2)cc1 | 22.2%
19 | CC(C)(C)c1ccc(-c2nsc(-c3ccc(C(C)(C)C)cc3)n2)cc1 | 0.5%
20 | CCCCc1ccc(-c2nsc(-c3ccc(CCCC)cc3)n2)cc1 | -3.5%

Target: NAD(P)H dehydrogenase [quinone] 1 (Mus musculus) (UniProt Q64669)
Experiment: Induction of QR1 activity in mouse TAOc1 mutant Hepa cells using MTT as substrate by spectrophotometry
Type: cell-based
Conditions: not given

Row | Compound | CD
21 | Clc1ccc(Cl)c(-c2nsc(-c3cc(Cl)ccc3Cl)n2)c1 | 41 µM

Test system: MCF7
Experiment: Antiproliferative activity against human MCF7 cells after 72 hrs by SRB assay
Type: functional, cell-based
Conditions: MCF7, 72 h
Outline: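 MCF-7 breast cancer cells exposed to serially diluted compounds (DMSO) for 72 h at 37 °C in CO2 incubator; fixed with 10% trichloroacetic acid, stained with 0.4% SRB, OD read at 515 nm. Zero-day control of 1 × 10^4 cells per well processed after 30 min. Survival = (OD test − OD zero-day)/(OD control − OD zero-day) × 100; IC50 from survival.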

Row | Compound | IC50
22 | Oc1ccc(CCc2cc(O)cc(O)c2)cc1 [DIHYDRORESVERATROL] | 30.3 µM
23 | COc1ccc(-c2nsc(-c3ccc(OC)cc3)n2)cc1 | 17.4 µM
24 | Clc1ccc(-c2nsc(-c3ccc(Cl)c(Cl)c3)n2)cc1Cl | 23.5 µM
25 | Clc1ccc(Cl)c(-c2nsc(-c3cc(Cl)ccc3Cl)n2)c1 | 17.8 µM
26 | Cc1cc(Br)ccc1-c1nsc(-c2ccc(Br)cc2C)n1 | 39.8 µM
27 | N#Cc1ccc(-c2nsc(-c3ccc(C#N)cc3)n2)cc1 | 31.3 µM
28 | Fc1ccc(-c2nsc(-c3ccc(F)cc3)n2)cc1 | 18.8 µM

Target: T1, Aromatase (Homo sapiens, UniProt P11511)
T1 sequence (P11511 whole entry): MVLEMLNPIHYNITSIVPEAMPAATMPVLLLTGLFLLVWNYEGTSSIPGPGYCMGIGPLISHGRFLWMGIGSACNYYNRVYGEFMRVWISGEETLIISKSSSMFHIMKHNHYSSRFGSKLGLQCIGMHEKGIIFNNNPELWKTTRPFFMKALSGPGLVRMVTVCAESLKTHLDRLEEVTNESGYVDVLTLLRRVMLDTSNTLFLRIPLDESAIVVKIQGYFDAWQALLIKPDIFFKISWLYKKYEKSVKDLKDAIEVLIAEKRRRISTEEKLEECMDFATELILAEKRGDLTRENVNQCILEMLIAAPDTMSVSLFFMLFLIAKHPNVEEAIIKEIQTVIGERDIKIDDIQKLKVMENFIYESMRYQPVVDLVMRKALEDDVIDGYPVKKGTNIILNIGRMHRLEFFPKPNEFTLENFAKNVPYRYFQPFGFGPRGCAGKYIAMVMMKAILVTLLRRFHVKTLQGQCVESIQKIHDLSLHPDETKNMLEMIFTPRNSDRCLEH
Experiment: not given
Conditions: not given

Row | Compound | IC50
29 | Oc1ccc(CCc2cc(O)cc(O)c2)cc1 [DIHYDRORESVERATROL] | > 50 µM
30 | COc1ccc(-c2nsc(-c3ccc(OC)cc3)n2)cc1 | > 50 µM
31 | Cc1ccc(-c2nsc(-c3ccc(C)cc3)n2)cc1 | > 50 µM
32 | O=[N+]([O-])c1ccc(-c2nsc(-c3ccc([N+](=O)[O-])cc3)n2)cc1 | > 50 µM
33 | Ic1ccc(-c2nsc(-c3ccc(I)cc3)n2)cc1 | > 50 µM
34 | N#Cc1cccc(-c2nsc(-c3cccc(C#N)c3)n2)c1 | > 50 µM
35 | Cc1ccc(-c2nsc(-c3ccc(C)cc3Br)n2)c(Br)c1 | > 50 µM
36 | Clc1ccc(-c2nsc(-c3ccc(Cl)c(Cl)c3)n2)cc1Cl | > 50 µM
37 | FC(F)(F)c1ccc(-c2nsc(-c3ccc(C(F)(F)F)cc3)n2)cc1 | > 50 µM
38 | Clc1ccc(Cl)c(-c2nsc(-c3cc(Cl)ccc3Cl)n2)c1 | > 50 µM
39 | Cc1cc(Br)ccc1-c1nsc(-c2ccc(Br)cc2C)n1 | > 50 µM
40 | N#Cc1ccc(-c2nsc(-c3ccc(C#N)cc3)n2)cc1 | > 50 µM
41 | Fc1ccc(-c2nsc(-c3ccc(F)cc3)n2)cc1 | > 50 µM
42 | CC(C)(C)c1ccc(-c2nsc(-c3ccc(C(C)(C)C)cc3)n2)cc1 | > 50 µM
43 | CCCCc1ccc(-c2nsc(-c3ccc(CCCC)cc3)n2)cc1 | > 50 µM

Target: NAD(P)H dehydrogenase [quinone] 1 (Mus musculus) (UniProt Q64669)
Experiment: Induction of QR1 activity in mouse Hepa-1c1c7 cells using MTT as substrate by spectrophotometry
Type: cell-based
Conditions: not given
Outline: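 Mouse hepatoma Hepa 1c1c7 cells were incubated with compound, then permeabilised with digitonin. QR1 activity was read as MTT reduction to formazan at 595 nm, with crystal violet total protein run in parallel. Induction ratio is activity versus control; CD is the concentration doubling activity, derived only when the ratio is above 2.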

Row | Compound | CD
44 | CC(C)(C)c1ccc(-c2nsc(-c3ccc(C(C)(C)C)cc3)n2)cc1 | 27.7 µM

Target: NAD(P)H dehydrogenase [quinone] 1 (Mus musculus) (UniProt Q64669)
Experiment: Induction of QR1-mediated cytoprotective activity in mouse BPrc1 cells at 50 uM assessed as cell survival
Type: cell-based
Conditions: not given

Row | Compound | Survival
45 | FC(F)(F)c1ccc(-c2nsc(-c3ccc(C(F)(F)F)cc3)n2)cc1 | 71%
46 | Clc1ccc(Cl)c(-c2nsc(-c3cc(Cl)ccc3Cl)n2)c1 | 94.7%
47 | Cc1cc(Br)ccc1-c1nsc(-c2ccc(Br)cc2C)n1 | 95.9%
48 | Fc1ccc(-c2nsc(-c3ccc(F)cc3)n2)cc1 | 86.4%
49 | CC(C)(C)c1ccc(-c2nsc(-c3ccc(C(C)(C)C)cc3)n2)cc1 | 85.1%

Test system: Radical scavenging activity
Experiment: Antioxidant activity assessed as DPPH free radical scavenging activity at 400 uM after 30 mins by spectrophotometry
Type: functional
Conditions: not given

Row | Compound | inhibition
50 | Oc1ccc(CCc2cc(O)cc(O)c2)cc1 [DIHYDRORESVERATROL] | 14.7%
51 | COc1ccc(-c2nsc(-c3ccc(OC)cc3)n2)cc1 | 3.1%
52 | Cc1ccc(-c2nsc(-c3ccc(C)cc3)n2)cc1 | 7.2%
53 | O=[N+]([O-])c1ccc(-c2nsc(-c3ccc([N+](=O)[O-])cc3)n2)cc1 | 7.3%
54 | N#Cc1cccc(-c2nsc(-c3cccc(C#N)c3)n2)c1 | 1.4%
55 | Cc1ccc(-c2nsc(-c3ccc(C)cc3Br)n2)c(Br)c1 | 3.4%
56 | Clc1ccc(-c2nsc(-c3ccc(Cl)c(Cl)c3)n2)cc1Cl | 9.6%
57 | FC(F)(F)c1ccc(-c2nsc(-c3ccc(C(F)(F)F)cc3)n2)cc1 | 2.5%
58 | Clc1ccc(Cl)c(-c2nsc(-c3cc(Cl)ccc3Cl)n2)c1 | 1%
59 | Cc1cc(Br)ccc1-c1nsc(-c2ccc(Br)cc2C)n1 | 2.2%
60 | N#Cc1ccc(-c2nsc(-c3ccc(C#N)cc3)n2)cc1 | 6%
61 | Fc1ccc(-c2nsc(-c3ccc(F)cc3)n2)cc1 | 6.9%
62 | CC(C)(C)c1ccc(-c2nsc(-c3ccc(C(C)(C)C)cc3)n2)cc1 | 2.9%
63 | CCCCc1ccc(-c2nsc(-c3ccc(CCCC)cc3)n2)cc1 | 2.1%

Target: NAD(P)H dehydrogenase [quinone] 1 (Mus musculus) (UniProt Q64669)
Experiment: Induction of QR1-mediated cytoprotective activity in mouse Hepa-1c1c7 cells at 50 uM assessed as cell survival
Type: cell-based
Conditions: not given

Row | Compound | Survival
64 | Oc1ccc(CCc2cc(O)cc(O)c2)cc1 [DIHYDRORESVERATROL] | 82.6%
65 | COc1ccc(-c2nsc(-c3ccc(OC)cc3)n2)cc1 | 94.2%
66 | Cc1ccc(-c2nsc(-c3ccc(C)cc3)n2)cc1 | 96.8%
67 | O=[N+]([O-])c1ccc(-c2nsc(-c3ccc([N+](=O)[O-])cc3)n2)cc1 | 78.9%
68 | Ic1ccc(-c2nsc(-c3ccc(I)cc3)n2)cc1 | 105%
69 | N#Cc1cccc(-c2nsc(-c3cccc(C#N)c3)n2)c1 | 57.9%
70 | Cc1ccc(-c2nsc(-c3ccc(C)cc3Br)n2)c(Br)c1 | 49.6%
71 | Clc1ccc(-c2nsc(-c3ccc(Cl)c(Cl)c3)n2)cc1Cl | 80%
72 | FC(F)(F)c1ccc(-c2nsc(-c3ccc(C(F)(F)F)cc3)n2)cc1 | 97.9%
73 | Clc1ccc(Cl)c(-c2nsc(-c3cc(Cl)ccc3Cl)n2)c1 | 88.1%
74 | Cc1cc(Br)ccc1-c1nsc(-c2ccc(Br)cc2C)n1 | 71.3%
75 | N#Cc1ccc(-c2nsc(-c3ccc(C#N)cc3)n2)cc1 | 46.2%
76 | Fc1ccc(-c2nsc(-c3ccc(F)cc3)n2)cc1 | 96.3%
77 | CC(C)(C)c1ccc(-c2nsc(-c3ccc(C(C)(C)C)cc3)n2)cc1 | 47.5%
78 | CCCCc1ccc(-c2nsc(-c3ccc(CCCC)cc3)n2)cc1 | 100%

Test system: HEK293
Experiment: Inhibition of TNFalpha-activated NF-kappaB expressed in HEK293 cells at 50 uM by luciferase reporter gene assay
Type: cell-based
Conditions: not given

Row | Compound | inhibition
79 | Oc1ccc(CCc2cc(O)cc(O)c2)cc1 [DIHYDRORESVERATROL] | 16.7%
80 | Ic1ccc(-c2nsc(-c3ccc(I)cc3)n2)cc1 | 0%
81 | Cc1ccc(-c2nsc(-c3ccc(C)cc3Br)n2)c(Br)c1 | 0%
82 | FC(F)(F)c1ccc(-c2nsc(-c3ccc(C(F)(F)F)cc3)n2)cc1 | 0%
83 | Cc1cc(Br)ccc1-c1nsc(-c2ccc(Br)cc2C)n1 | 6.7%
84 | Fc1ccc(-c2nsc(-c3ccc(F)cc3)n2)cc1 | 0%
85 | CC(C)(C)c1ccc(-c2nsc(-c3ccc(C(C)(C)C)cc3)n2)cc1 | 0%

Target: T1, Aromatase
Experiment: not given
Conditions: 2 h, read-out: Imax

Row | Compound | inhibition at 50 µM
86 | Oc1ccc(CCc2cc(O)cc(O)c2)cc1 [DIHYDRORESVERATROL] | 37.8%
87 | COc1ccc(-c2nsc(-c3ccc(OC)cc3)n2)cc1 | 11.1%
88 | Cc1ccc(-c2nsc(-c3ccc(C)cc3)n2)cc1 | 21.3%
89 | O=[N+]([O-])c1ccc(-c2nsc(-c3ccc([N+](=O)[O-])cc3)n2)cc1 | 29.4%
90 | Ic1ccc(-c2nsc(-c3ccc(I)cc3)n2)cc1 | 36.7%
91 | N#Cc1cccc(-c2nsc(-c3cccc(C#N)c3)n2)c1 | 22.1%
92 | Cc1ccc(-c2nsc(-c3ccc(C)cc3Br)n2)c(Br)c1 | 48.3%
93 | Clc1ccc(-c2nsc(-c3ccc(Cl)c(Cl)c3)n2)cc1Cl | 23%
94 | FC(F)(F)c1ccc(-c2nsc(-c3ccc(C(F)(F)F)cc3)n2)cc1 | 41%
95 | Clc1ccc(Cl)c(-c2nsc(-c3cc(Cl)ccc3Cl)n2)c1 | 16.6%
96 | Cc1cc(Br)ccc1-c1nsc(-c2ccc(Br)cc2C)n1 | 47.8%
97 | N#Cc1ccc(-c2nsc(-c3ccc(C#N)cc3)n2)cc1 | 38.5%
98 | Fc1ccc(-c2nsc(-c3ccc(F)cc3)n2)cc1 | 45.2%
99 | CC(C)(C)c1ccc(-c2nsc(-c3ccc(C(C)(C)C)cc3)n2)cc1 | 43.5%
100 | CCCCc1ccc(-c2nsc(-c3ccc(CCCC)cc3)n2)cc1 | 35.5%

Target: NAD(P)H dehydrogenase [quinone] 1 (Mus musculus) (UniProt Q64669)
Experiment: Induction of QR1 activity in mouse BPrc1 cells using MTT as substrate by spectrophotometry
Type: cell-based
Conditions: not given

Row | Compound | CD
101 | Clc1ccc(Cl)c(-c2nsc(-c3cc(Cl)ccc3Cl)n2)c1 | 44.5 µM
